Screening data as filed in PubChem BioAssay.
An excerpt weighted towards active compounds, which were near 3.8% of everything screened.
KCNK9 block: blocks the human KCNK9 two-pore domain potassium channel. AID 488922. B-score at 10 µM. HEK293 KCNK9, FluxOR thallium flux fluorescence; stronger effect = lower value. 1.2% of 310,000 active;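 active = ratio B-score over 3 SD below the library mean, with starting fluorescence within 5 SD of its mean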;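 also: negative B-score means less thallium flux so channel inhibition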
Target sequence (Q9NPC2 whole entry, looked up, the tested form may be a part): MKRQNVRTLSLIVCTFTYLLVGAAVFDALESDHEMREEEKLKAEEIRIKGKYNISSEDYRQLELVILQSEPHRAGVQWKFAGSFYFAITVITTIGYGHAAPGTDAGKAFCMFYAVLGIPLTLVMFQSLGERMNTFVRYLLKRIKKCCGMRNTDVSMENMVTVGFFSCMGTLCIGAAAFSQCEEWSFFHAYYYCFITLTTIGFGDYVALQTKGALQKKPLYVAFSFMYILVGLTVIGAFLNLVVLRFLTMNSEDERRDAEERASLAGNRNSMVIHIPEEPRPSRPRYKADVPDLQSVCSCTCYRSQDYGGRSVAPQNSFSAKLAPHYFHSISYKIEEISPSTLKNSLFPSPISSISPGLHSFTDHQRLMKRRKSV
Kir21 inh: inhibitors of mouse Kir2.1 inward-rectifier potassium channel | B-score at 10 µM | 0.85% of 310,000 active | HEK293-Kir2.1, FluxOR thallium flux fluorescence; stronger effect = lower value;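 active = fluorescence ratio B-score at or below minus 3 SD of library scores, with starting-brightness B-score within 2 SD, cut at about -4.2 in these data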;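 also: channel flux triggered by added potassium and thallium sulfate stimulus; B-score of peak minus minimum fluorescence over baseline after thallium stimulus; more negative B-score means stronger Kir2.1 block with less thallium influx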
KCNQ1 block: human KCNQ1 channel inhibition; P51787; CHO-K1 KCNQ1, FluxOR thallium flux fluorescence; stronger effect = higher value; 1.3% of 310,000 active; B-score at 10 µM;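 active = compounds whose thallium flux B-score, printed positive for inhibition, exceeds three library SD while starting fluorescence stays within three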;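 also: channel opened by potassium depolarization with thallium stimulus after 20 min compound exposure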
KCNQ1 pot: human KCNQ1 channel potentiation or activation | B-score at 10 µM | P51787 | CHO-K1 KCNQ1, thallium flux FluxOR fluorescence; stronger effect = higher value | 0.35% of 310,000 active;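 active = fluorescence ratio B-score, a plate-corrected score, at least three library SD, with initial intensity B-score within 5 SD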
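System: Stable KCNQ1 CHO-K1 line | Incubation: 90 min dye loading and 20 min compound exposure, both at room temperature | Measure: Ratio B score | Medium: Assay buffer for compound exposure, DMSO matched across wells | Compound dosing: Single-concentration screen | Probe or stimulus: K+/Tl+ depolarizing stimulus | Measured by: Kinetic FluxOR fluorescence, 10 s baseline plus 110 s post-stimulus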
KCNK3 inh: human KCNK3 channel inhibition, primary screen. CHO-KCNK3 thallium flux, FluxOR fluorescence; stronger effect = lower value. B-score at 10 µM. 0.84% of 340,000 active. AID 602410;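 active = B-score under library mean minus 4 SD, starting fluorescence ratio at most library mean plus 5 SD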;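 also: more negative B-score means stronger inhibition of thallium flux through KCNK3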
hERG protect: compounds protecting human hERG from proarrhythmic drug block | Q12809 | CHO-hERG, FluxOR thallium flux, dofetilide IC70 present | activation (rescue from dofetilide block), less the hit threshold, % at 10 µM | 0.51% of 310,000 active | AID 1511;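 active = activation above the mean of controls blocked by dofetilide plus 5 SD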;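 also: thallium influx through hERG after potassium depolarization seen as dye fluorescence rise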
KCNK9 inh conf: human KCNK9 inhibitor confirmation. HEK293 KCNK9 cells, FluxOR thallium flux fluorescence. inhibition, % at 10 µM. 43% of 4,900 active. shares compounds with KCNK9 block;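 active = thallium signal inhibited by more than 5 SD of the compound-free buffer control wells, on both duplicate plates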;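 also: 0% = assay buffer control wells without compound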
Kir2-1 spec: selectivity of KCNK9 modulators against mouse Kir2.1 | shares compounds with KCNK9 block | Kir2.1 cells, FluxOR thallium flux fluorescence | inhibition, % at 10 µM | 4% of 4,900 active;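 active = thallium signal drop more than 5 SD beyond the mean of the no-compound control wells, seen in both duplicate plates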;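 also: signal is fluorescence rise after thallium addition divided by baseline fluorescence; plate controls were assay buffer only for no effect and full block by chlorpromazine control for full effect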
HEK293 Tl ctr: second check of KCNK9 modulator effects in non-induced HEK293 cells. shares compounds with KCNK9 block. FluxOR thallium flux. inhibition, % at 10 µM. 40% of 4,900 active;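 active = thallium signal drop beyond 5 SD of the untreated control mean, on both duplicate plates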;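 also: plate controls were buffer only IC0 wells for no effect and SID17386958 at its maximal inhibitory level for full effect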
Starred values were filed as active, the others as inactive.

`CCCCOC(=O)Nc1cc(Cl)ccc1C` gave KCNK9 block -13.4*, Kir21 inh 0.19, KCNQ1 block inactive, KCNQ1 pot inactive, KCNK3 inh inactive, hERG protect -9.1, KCNK9 inh conf 32.5%*, Kir2-1 spec inactive and HEK293 Tl ctr inactive.
Screening c1ccc(OCCOc2ccccc2-c2nnco2)cc1 returned KCNK9 block -8.35*, Kir21 inh -1.37, KCNQ1 block inactive, KCNQ1 pot inactive, KCNK3 inh inactive, hERG protect 2.5, KCNK9 inh conf inactive, Kir2-1 spec inactive and HEK293 Tl ctr 28.5%*.
O=C(CCc1ccc(Oc2cc([N+](=O)[O-])cc([N+](=O)[O-])c2)cc1)N1CCCCCC1 was read as KCNK9 block -10.1*, Kir21 inh 0.02, KCNQ1 block inactive, KCNQ1 pot inactive, KCNK3 inh inactive, hERG protect -7.2, KCNK9 inh conf 46.0%*, Kir2-1 spec inactive and HEK293 Tl ctr inactive.
Screening O=[N+]([O-])c1ccc2nc(NS(=O)(=O)c3ccccc3[N+](=O)[O-])sc2c1 returned KCNK9 block inactive, Kir21 inh 0.35, KCNQ1 block inactive, KCNQ1 pot inactive, KCNK3 inh inactive and hERG protect -5.6.
For CC(Oc1ccccc1)C(=O)Nc1cccc([N+](=O)[O-])c1 (stereo unspecified) the results were KCNK9 block inactive, Kir21 inh -0.43, KCNQ1 block inactive, KCNQ1 pot inactive, KCNK3 inh inactive and hERG protect -4.6.
`COc1cc(C(=O)OCC(=O)N2CCC(Cc3ccccc3)CC2)cc(OC)c1OC` gave KCNK9 block inactive, Kir21 inh 0.42, KCNQ1 block inactive, KCNQ1 pot inactive, KCNK3 inh inactive, hERG protect -6.5, KCNK9 inh conf inactive, Kir2-1 spec inactive and HEK293 Tl ctr inactive.
For COc1ccc(C2=CC3=C(Br)C(=O)C(C)(OC(=O)c4cccs4)C(=O)C3=CO2)cc1 (stereo unspecified) the results were KCNK9 block inactive, Kir21 inh -0.04, KCNQ1 block inactive, KCNQ1 pot inactive, KCNK3 inh inactive and hERG protect -13.4.
Screening CCN(CC(=O)Nc1c(F)cccc1F)C(=O)c1cn2ccccc2n1 returned KCNK3 inh inactive.
Screening CCN1/C(=C/C=C/c2sc3ccccc3[n+]2CC)Sc2ccccc21 returned KCNK9 block -24.1*, Kir21 inh -1.44, KCNQ1 block inactive, KCNQ1 pot inactive, KCNK3 inh -13.2*, hERG protect -20.6, KCNK9 inh conf inactive, Kir2-1 spec inactive and HEK293 Tl ctr inactive.
`CCC(=O)N=c1sc2ccccc2n1-c1ccccc1` gave KCNK9 block inactive, Kir21 inh 0.1, KCNQ1 block inactive, KCNQ1 pot inactive, KCNK3 inh inactive and hERG protect -10.1.
`O=C(c1oc2ccccc2c1CSCc1ccccc1)N1CCN(c2ncccn2)CC1` gave KCNK9 block -9.62*, Kir21 inh -0.13, KCNQ1 block inactive, KCNQ1 pot inactive, KCNK3 inh inactive, hERG protect -13.0, KCNK9 inh conf 23.0%*, Kir2-1 spec inactive and HEK293 Tl ctr inactive.
For COc1ccc(NC(=O)c2csc(Cc3ccc(Cl)cc3)n2)cc1 the results were KCNK9 block inactive, Kir21 inh -1.49, KCNQ1 block inactive, KCNQ1 pot inactive, KCNK3 inh inactive and hERG protect -12.4.
Cc1c(C(=O)c2ccc(Cl)cc2Cl)cnc2cc3c(cc12)OCO3 was read as KCNK9 block -16.2*, Kir21 inh 1.58, KCNQ1 block inactive, KCNQ1 pot inactive, KCNK3 inh inactive, hERG protect -10.9, KCNK9 inh conf 62.5%*, Kir2-1 spec inactive and HEK293 Tl ctr 30.0%*.
